Experimental findings from ChEMBL document CHEMBL1148334, “Design and synthesis of novel biologically active thrombin receptor non-peptide mimetics based on the pharmacophoric cluster Phe/Arg/NH2 of the Ser42-Phe-Leu-Leu-Arg46 motif sequence: platelet aggregation and relaxant activities” (J Med Chem, 2004) are described below.

The species named for assay [1] is Homo sapiens. In words: In vitro inhibitory concentration against thrombin-induced platelet aggregation in human platelet-rich plasma in presence of thrombin at 0.25 IU/mL. The assay is classed as functional. In outline:
(§1)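 Healthy drug-free donors' venous blood centrifuged 800 rpm 8 min RT; PRP diluted with PPP to 2 × 10⁸ platelets/mL, one donor per series. PRP stirred (1100 rpm) with compound 0.05-1 mM ≥4 min, then bovine thrombin added at 37 °C; light transmittance recorded 4 min, PPP = 100%, PRP = 0%. Studies finished within 1 h of collection.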

Assay [2] is filed under the species Homo sapiens. In words: In vitro inhibitory concentration against thrombin-induced platelet aggregation in human platelet-rich plasma in presence of thrombin at 0.30 IU/mL. The assay is classed as functional. In outline: as §1
For assay [3], the species on record is Rattus norvegicus. Kind of assay: Maximal relaxing effect of compound in isolated rat aortic rings precontracted with 1 uM phenylephrine at 100 uM concentration. The assay is classed as functional, Aorta. In outline: (§2)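 Thoracic aorta of adult male Wistar rats cut into 2 mm rings, one with intact and one with mechanically removed endothelium. Superfused 1 mL/min with modified Tyrode-type buffer, 37 °C, pH 7.44, carbogen; basal tension 2 g, isometric force. Endothelium checked with 1 µM carbachol against 1 µM phenylephrine. Compounds added 30 min after perfusion, on phenylephrine tone; some rings pretreated with 300 µM L-NAME. Mean ± SEM.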

The species named for assay [4] is Homo sapiens. Kind of assay: In vitro inhibitory concentration against thrombin-induced platelet aggregation in human platelet-rich plasma in presence of thrombin at 0.20 IU/mL. The assay is classed as functional. In short, it runs like this:
as §1

The species entered for assay [5] is Homo sapiens. Kind of assay: Inhibitory concentration against SFLLR-NH2 (2.5 uM) induced platelet aggregation in human platelet-rich plasma. The assay is classed as functional, organism-based. In outline: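 Human PRP (2 × 10⁸ platelets/mL, healthy donors) stirred with compound, then aggregation triggered by SFLLR-NH₂ 2.5 µM instead of thrombin; optical aggregometry read-out.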

The nature of assay [6]: Relative potency (REC) is the ratio of concentration of compound to the concentration of SFLLR-NH2 for producing equal relaxing effect on the isolated rat aortic rings. The assay is classed as functional, Aorta.
The species entered for assay [7] is Rattus norvegicus. In words: Maximal relaxing effect of compound in isolated rat aortic rings precontracted phenylephrine at 100 uM concentration. The assay is classed as functional, Aorta. In outline:
as §2

The species named for assay [8] is Rattus norvegicus. In words: Contraction in isolated rat aortic rings without endothelium at 10-100 uM concentration; Range is 2-3%. The assay is classed as functional, Aorta. In outline: as §2
The species named for assay [9] is Rattus norvegicus. In words: Maximal relaxing effect in isolated rat aortic rings with endothelium precontracted with 1 uM phenylephrine at 0.1-100 uM concentration; Range is 1.8-40.7%. The assay is classed as functional, Aorta. In short, it runs like this: as §2
For assay [10], the species on record is Rattus norvegicus. In words: Maximal relaxing effect in isolated rat aortic rings without endothelium precontracted with 1 uM phenylephrine at 0.1-100 uM concentration; Range is 2.3-14%. The assay is classed as functional, Aorta. In outline: as §2
The species named for assay [11] is Rattus norvegicus. In words: Reduction of maximal relaxing response in isolated rat aortic rings precontracted with Nomega-nitro-L-arginine (L-NAME) at 0.1-100 uM concentration; Range is 17-18%. The assay is classed as functional, Aorta. In outline:
as §2

For assay [12], the species on record is Rattus norvegicus. In words: Relaxing effect dependent on nitric oxide in isolated rat aortic rings at 0.1-100 uM compound concentration; Range is 0-25%. The assay is classed as functional, Aorta. In short, it runs like this:
as §2

The species entered for assay [13] is Rattus norvegicus. Kind of assay: Maximal relaxing effect in isolated rat aortic rings with endothelium precontracted with 1 uM phenylephrine at 0.1-100 uM concentration; Range is 1.3-42.7%. The assay is classed as functional, Aorta. In outline: as §2

Structures are written as SMILES.

The term IC50 denotes the concentration needed to halve the response being measured. As to `N=C(N)NCCCCCC(=O)N1CCN(C(=O)Cc2ccccc2)CC1`, the half-inhibitory concentration (IC50) in the assay listed under Homo sapiens [1] turned out to be 510 µM; in the assay filed under Homo sapiens [2], 440 µM; in the assay filed under Homo sapiens [4] it was 460 µM; in the assay filed under Homo sapiens [5], 780 µM. Also, the Max efficacy in the assay filed under Rattus norvegicus [3] was found to be 81%. In assay [6], the Relative potency is 0.19.
For `N=C(N)NCCCCCC(=O)NCC1CCN(C(=O)Cc2ccccc2)CC1`, the IC50 in the assay filed under Homo sapiens [1] is > 250 µM; in the assay listed under Homo sapiens [2], > 250 µM; in the assay listed under Homo sapiens [4], 140 µM. For the same molecule, the Max efficacy in the assay listed under Rattus norvegicus [3] is reported as 91.4%. The Relative potency in assay [6] was found to be 0.06.
As to `N=C(N)NCCCCCC(=O)NC1CCN(C(=O)Cc2ccccc2)C1` (stereo not given), the Max efficacy in the assay listed under Rattus norvegicus [7] came to 37.5%. Also, the results for the IC50 in the assay listed under Homo sapiens [1], in the assay listed under Homo sapiens [2] and in the assay listed under Homo sapiens [4] were 120 µM, 210 µM and 110 µM, respectively. Also, in [6], the Relative potency was determined as 17.3.
For `NC(N)=NCCCCCC(=O)NC1CCN(C(=O)C(N)Cc2ccccc2)C1` (stereo not given), in the assay listed under Rattus norvegicus [8], the Contraction is recorded as 3%. In addition, the half-maximal inhibitory concentration (IC50) turned out to be 340 µM in the assay filed under Homo sapiens [1], 390 µM in the assay listed under Homo sapiens [2] and 420 µM in the assay listed under Homo sapiens [4]. In the assay listed under Rattus norvegicus [9], this molecule returned a Max efficacy of 40.7%. Besides, the Relative potency in [6] amounted to 24.
As to `NC(N)=NCCCCCC(=O)NCC1CCN(C(=O)C(N)Cc2ccccc2)CC1` (stereo not given), the IC50 in the assay filed under Homo sapiens [1] was > 1000 µM; in the assay listed under Homo sapiens [2] it was 870 µM; in the assay listed under Homo sapiens [4], > 1000 µM. Also, the Max efficacy in the assay listed under Rattus norvegicus [10] was 14%; in the assay listed under Rattus norvegicus [13] it was 42.7%. The Reduction in the assay listed under Rattus norvegicus [11] was 18%. For the same molecule, the Relaxation in the assay listed under Rattus norvegicus [12] came out at 25%. For the same molecule, in assay [6], the Relative potency is on record as 13.6.
In the case of `NC(N)=NCCCCCC(=O)N1CCN(C(=O)C(N)Cc2ccccc2)CC1` (stereo not given), the IC50 in the assay listed under Homo sapiens [1] is 90 µM; in the assay listed under Homo sapiens [2], 240 µM; in the assay filed under Homo sapiens [4] it was 120 µM; in the assay listed under Homo sapiens [5] it was 370 µM. Further, the Relative potency in assay [6] came out at 38.2.
